In data set [1] the test system is Rattus norvegicus. The data set is described as follows: Anticonvulsant activity measured to prevent maximal electroshock seizure in rats when administered intraperitoneally. The format is functional. The conditions noted are these: ip. The method in brief: (§1)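 Male Sprague–Dawley rats (160–300 g) given compound ip as suspension in 0.5% methylcellulose (10 mL/kg), 30 min before electroshock; 150 mA via corneal electrodes for 0.2 s. Protection = abolition of hind-limb tonic extensor component. ED50 in mg/kg.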
(In general: In the maximal electroshock model the usual endpoint is tonic extension of the hind limbs.)

The test system of data set [2] is Rattus norvegicus. As to the kind of experiment: (§2) Anticonvulsant activity was measured by the ability to prevent intraperitoneally. The format is functional. The method in brief: (§3)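 Pentylenetetrazole (90 mg/kg ip) given after ip pretreatment with test agent as suspension in 0.5% methylcellulose; controls received diluent. Animals observed 15 min; protection = absence of clonic seizures. ED50 in mg/kg.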

Data set [3] is described as follows: Acute toxicity measured in mice when administered intraperitoneally. The format is organism-based. The conditions noted are these: mus sp., in vivo, ip.
The species entered for data set [4] is Rattus norvegicus. As to the kind of experiment: Peak time of anticonvulsant activity against MES was determined; 4-6. Type of data set: functional. In outline: (§4)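 Separate groups of rats dosed ip at approximate ED84 and challenged by maximal electroshock (150 mA, 0.2 s, corneal electrodes) at 0.5, 1, 2, 3 or >6 h after dosing; protection = hind-limb extensor blocked. Time of peak activity/duration in h.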

Data set [5] has as its system Mus musculus. As to the kind of experiment: Neurological deficit was measured in the mice using rotarod test when administered intraperitoneally. The format is functional. The conditions noted are these: ip. In outline:
(§5)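 Mice dosed ip, then placed on rotarod turning at 11 rpm; failure to stay on for at least 1 min scored as loss of coordination. ED50 in mg/kg.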
(Falling from the rotarod earlier than controls is read as motor impairment.)

A short description of data set [6]: Acute toxicity of was measured in rat by po administration of the compound. Type of data set: organism-based. The conditions noted are these: in vivo.
The subject of data set [7] is Mus musculus. As to the kind of experiment: Anticonvulsant activity was measured by the ability to prevent matrazol induced threshold clonic seizures in mice when administered intraperitoneally. Type of data set: functional. The conditions noted are these: ip. In outline: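 Mice were pretreated intraperitoneally 30 min before pentylenetetrazole (90 mg/kg ip). Compounds were given as a 0.5% methylcellulose suspension at 10 mL/kg; controls received diluent. Animals were watched for 15 min and counted protected if clonic seizures were prevented. The ED50 is the dose protecting half the animals.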

The nature of data set [8]: Acute toxicity of was measured in rat by ip administration of the compound. Type of data set: organism-based. The conditions noted are these: in vivo.
Data set [9] relates to Rattus norvegicus. The data set is described as follows: Anticonvulsant activity was measured by the ability to prevent intraperitoneally; Inactive. The format is functional, organism-based. The method in brief:
as §3

In data set [10] the test system is Mus musculus. As to the kind of experiment: Tolerance was tested in maximal electroshock seizures test in mice when administered intraperitoneally; Yes. The format is functional, organism-based.
Data set [11] relates to Mus musculus. The data set is described as follows: Loss of righting reflex was measured in the mice when administered intraperitoneally. The format is functional. The conditions noted are these: ip.
The subject of data set [12] is Mus musculus. The data set is described as follows: Anticonvulsant activity was measured by the ability to prevent maximal electroshock seizure in mice when administered intraperitoneally. Type of data set: functional. The conditions noted are these: ip. The method in brief:
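Male ICR (Blue Spruce) mice, 19–22 g, dosed ip as suspension in 0.5% methylcellulose (10 mL/kg) 30 min prior to corneal electroshock, 50 mA for 0.2 s. Mice scored protected if hind-limb extensor phase was blocked; ED50 in mg/kg.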

Data set [13] in a line: (§6) Acute toxicity of was measured in rat by ip administration when administered intraperitoneally. Type of data set: organism-based. The conditions noted are these: in vivo.
For data set [14], the species on record is Rattus norvegicus. As to the kind of experiment: Peak time of anticonvulsant activity against MES was determined. The format is functional. The method in brief: as §4
Data set [15] has as its system Mus musculus. As to the kind of experiment: Neurological deficit (Loss of coordination) was measured in the mice using rotarod test when administered intraperitoneally. The format is functional. The conditions noted are these: ip. The method in brief:
as §5

Data set [16] concerns Rattus norvegicus. As to the kind of experiment: Acute toxicity of was measured in rat by po administration when administered intraperitoneally. The conditions noted are these: in vivo. Type of data set: organism-based.
Data set [17] concerns Rattus norvegicus. The data set is described as follows: Anticonvulsant activity was measured by the ability to prevent maximal electroshock seizure in rat when administered intraperitoneally. The format is functional. The conditions noted are these: ip. The method in brief: as §1
Data set [18] can be described thus: as §6. The format is organism-based. The conditions noted are these: in vivo. The source holds these as a separate data set.
Data set [19] relates to Rattus norvegicus. As to the kind of experiment: Peak time of anticonvulsant activity against MES was determined ip. Type of data set: functional. The method in brief: as §4
The test system of data set [20] is Mus musculus. Described as §2. The conditions noted are these: ip. Type of data set: functional. The method in brief: as §3

SMILES strings stand for the structures. Active and inactive are the calls of the source.

What is called ED50 is the midpoint of the dose-response relation. On to `O=C1NC(=O)C(Cc2cccc(Cl)c2)N1` (centres undefined), for which the ED50 in the data set with Rattus norvegicus [1] was over 50 mg/kg; in the data set on Rattus norvegicus [2] (ip) it was about 150 mg/kg.

In general, LD50 refers to the dose expected to kill half of the subjects tested. A high value points to a less toxic substance. `COc1ccc(CC2(C)NC(=O)NC2=O)c(OC)c1` (centres undefined) displayed an ED50 with Rattus norvegicus [1] of over 50 mg/kg. Besides, the LD50 in data set [3] is over 600 mg/kg.

With `O=C1NC(=O)C(Cc2cccc(Br)c2)N1` (centres undefined), the figures for the ED50 with Rattus norvegicus [1] and in the data set with Rattus norvegicus [2] (ip) were over 50 mg/kg and over 200 mg/kg, respectively.

In the data set on Rattus norvegicus [1], `CC1(Cc2cccc(C(F)(F)F)c2)NC(=O)NC1=O` (centres undefined) had an ED50 of over 50 mg/kg.

In the case of `O=C1NC(=O)/C(=C\c2cccc(C(F)(F)F)c2)N1`, the ED50 with Rattus norvegicus [1] was about 50 mg/kg; in the data set with Rattus norvegicus [2] (ip) it was over 200 mg/kg. Moreover, the LD50 in data set [3] came out at 350 mg/kg.

Take `CN1C(=O)NC(Cc2cccc(Br)c2)C1=O` (centres undefined): the ED50 was 30 mg/kg in the data set on Rattus norvegicus [1] and about 100 mg/kg in the data set with Rattus norvegicus [2] (ip). For the same compound, the LD50 in data set [3] turned out to be 500 mg/kg.

Consider `COc1ccc(CC2NC(=O)NC2=O)cc1OC` (centres undefined), for which the ED50 in the data set on Rattus norvegicus [1] is over 50 mg/kg; with Rattus norvegicus [2] (ip), over 200 mg/kg.

Consider `CN1C(=O)NC(Cc2cccc(C(F)(F)F)c2)C1=O` (centres undefined), for which the results for the ED50 with Rattus norvegicus [1] and in the data set with Rattus norvegicus [2] (ip) were over 50 mg/kg and over 100 mg/kg, respectively. The same compound gave an LD50 in data set [3] of 350 mg/kg.

On to `O=C1NC(=O)C(c2ccccc2)(c2ccccc2)N1` [PHENYTOIN], for which the ED50 in the data set with Rattus norvegicus [1] is 9.6 mg/kg; with Mus musculus [5] it was 135 mg/kg; in the data set with Mus musculus [7], 50 mg/kg; in the data set with Mus musculus [11] it was 82 mg/kg; in the data set on Mus musculus [12], 8.5 mg/kg. This compound showed a Duration of action in the data set filed under Rattus norvegicus [4] of 4 h. The values for the LD50 in data set [3], in data set [6] and in [8] were 100 mg/kg, over 1000 mg/kg and 280 mg/kg, respectively. Also, the ED50 entry in the data set with Rattus norvegicus [9] was “inactive”. In the data set on Mus musculus [10], the Tolerance entry is “Active”.

As for `O=C1NC(=O)/C(=C\c2cccc(Br)c2)N1`, the ED50 in the data set on Rattus norvegicus [1] is over 50 mg/kg; with Rattus norvegicus [2] (ip), over 200 mg/kg. The LD50 in [3] was over 500 mg/kg.

Take `O=C1NC(=O)/C(=C\c2cccc(Cl)c2)N1`: the values for the ED50 with Rattus norvegicus [1] and in the data set with Rattus norvegicus [2] (ip) were about 50 mg/kg and over 200 mg/kg, respectively.

With `O=C1NC(=O)C(c2ccccc2)(c2cccc(C(F)(F)F)c2)N1` (centres undefined), the ED50 in the data set with Rattus norvegicus [1] was over 50 mg/kg; in the data set with Rattus norvegicus [2] (ip) it was over 200 mg/kg. For the same compound, in [3], the LD50 is over 100 mg/kg.

In turn, `CC1(Cc2ccc3ccccc3c2)NC(=O)NC1=O` (centres undefined) came in with a 50% effective dose (ED50) with Rattus norvegicus [1] of over 50 mg/kg.

For `CCOC(=O)CN1C(=O)NC(Cc2cccc(C(F)(F)F)c2)C1=O` (centres undefined), the results for the ED50 in the data set with Rattus norvegicus [1] and with Rattus norvegicus [2] (ip) were over 50 mg/kg and over 100 mg/kg, respectively. In data set [3], the LD50 was 500 mg/kg.

`CCCC(CCC)C(=O)O` [VALPROIC ACID]: the LD50 in [13] came out at 838 mg/kg; in the data set on Rattus norvegicus [16], 1530 mg/kg; in data set [18], 1040 mg/kg. For the same compound, the Duration of action in the data set listed under Rattus norvegicus [14] was about 5 h. Moreover, the ED50 in the data set on Mus musculus [15] is 415 mg/kg; in the data set with Rattus norvegicus [17], 94.8 mg/kg; with Rattus norvegicus [2] (ip), over 500 mg/kg; with Mus musculus [12], 260 mg/kg.

Regarding `COc1ccc(CC2(C)NC(=O)NC2=O)cc1OC` (centres undefined), the ED50 in the data set with Rattus norvegicus [1] is over 50 mg/kg; in the data set on Rattus norvegicus [2] (ip), over 200 mg/kg. Besides, the LD50 in [3] was over 500 mg/kg.

Turning to `COc1ccc(OC)c(/C=C2/NC(=O)NC2=O)c1`, the ED50 is over 50 mg/kg in the data set on Rattus norvegicus [1] and over 200 mg/kg in the data set on Rattus norvegicus [2] (ip). For the same compound, the LD50 in data set [3] is over 500 mg/kg.

In the data set on Rattus norvegicus [1], `COc1ccc(OC)c(CC2(C)NC(=O)NC2=O)c1` (centres undefined) yielded an ED50 of over 50 mg/kg. In addition, the LD50 in data set [3] was over 800 mg/kg.

Turning to `O=C1NC(Cc2cccc(C(F)(F)F)c2)C(=O)N1CCBr` (centres undefined), in the data set with Rattus norvegicus [1], the ED50 is over 50 mg/kg.

`O=C1NC(Cc2cccc(C(F)(F)F)c2)C(=O)N1CCO` (centres undefined): the ED50 in the data set with Rattus norvegicus [1] amounted to 45 mg/kg; in the data set with Rattus norvegicus [2] (ip), 100 mg/kg.

Compound `COc1ccc(OC)c(CC2NC(=O)NC2=O)c1` (centres undefined) registered an ED50 in the data set on Rattus norvegicus [1] of over 50 mg/kg.

Take `COc1ccc(/C=C2/NC(=O)NC2=O)cc1OC`: the ED50 is over 200 mg/kg in the data set with Rattus norvegicus [1] and over 50 mg/kg with Rattus norvegicus [2] (ip). The LD50 in data set [3] was over 500 mg/kg.

The compound `N#CCCN1C(=O)NC(Cc2cccc(C(F)(F)F)c2)C1=O` (centres undefined) returned a 50% effective dose (ED50) in the data set on Rattus norvegicus [1] of over 50 mg/kg.

As to `O=C1NC(=O)C(Cc2cccc(C(F)(F)F)c2)N1` (centres undefined), the ED50 in the data set on Rattus norvegicus [1] was 23 mg/kg; with Mus musculus [15] it was 65 mg/kg; in the data set on Mus musculus [11] it was 160 mg/kg; in the data set on Rattus norvegicus [2], about 100 mg/kg; in the data set on Mus musculus [20], 17.5 mg/kg; in the data set with Mus musculus [12], 70 mg/kg. For the same compound, the values for the median lethal dose (LD50) in data set [3] and in data set [8] were 350 mg/kg and 410 mg/kg, respectively. In the data set with Rattus norvegicus [19], this compound showed a Duration of action of 4 h.

The values above are taken from ChEMBL document CHEMBL1121819, “Potential anticonvulsants. 1. 5-Benzylhydantoins” (J Med Chem, 1981).
